Shown are actives, neighbours in structure and some others; about 1.5% of the full set was active somewhere.
CCR6 antagonist: blocks CCL20-driven beta-arrestin recruitment at human CCR6. P51684. CHO-K1 CCR6 PathHunter beta-arrestin, luminescence, CCL20-stimulated. inhibition, % at 20 µM. 340,000 compounds, 0.49% hits;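 active = compounds whose inhibition of the agonist-driven luminescence signal at 20 µM reaches about 50%, limit read from the data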;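 note: cells stimulated with CCL20 at 14 nM final; plate controls were DMSO with CCL20 for no effect and DMSO without agonist for full effect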
CXCR6 block: blocks human CXCR6 beta-arrestin recruitment; CHO-K1 PathHunter CXCR6 beta-arrestin, luminescence; inhibition, % at 20 µM; 360,000 compounds, 0.36% hits; AID 602244; in the data active = inhibition above about 34%, passing the limit was not always enough;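 note: antagonist mode with CXCL16 agonist at 10 nM final; 0% = 10 nM CXCL16 with DMSO and 100% = unstimulated wells without agonist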
Target sequence (O00574 whole entry, looked up): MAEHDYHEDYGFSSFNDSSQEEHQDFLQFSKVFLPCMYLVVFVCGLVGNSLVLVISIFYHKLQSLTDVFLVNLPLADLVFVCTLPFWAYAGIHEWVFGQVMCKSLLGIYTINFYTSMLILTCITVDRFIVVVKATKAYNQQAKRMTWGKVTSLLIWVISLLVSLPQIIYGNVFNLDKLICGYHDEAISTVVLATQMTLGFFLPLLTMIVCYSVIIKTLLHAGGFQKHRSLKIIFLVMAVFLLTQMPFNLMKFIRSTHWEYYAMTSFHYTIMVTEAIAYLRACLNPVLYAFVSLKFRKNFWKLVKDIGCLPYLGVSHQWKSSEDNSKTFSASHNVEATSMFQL
APJ ag: activates the human apelin receptor APJ. P35414. CHO-K1 APJ PathHunter beta-arrestin, luminescence; 0% DMSO wells, 100% apelin. activation, % at 20 µM. 330,000 compounds, 0.11% hits;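 active = activation more than six SD over the plate average, tested at 20 µM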;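 note: 0% = DMSO alone and 100% = apelin-13 at 10 nM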
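Test system: CHO-K1 APJ beta-arrestin complementation cell line | Compound: Single test compound dose, 20 µM final, 1% DMSO | Incubation: Compound 90 min 25 °C, reagent 1 h | Measured by: beta-gal luminescence | Read-out basis: APJ–arrestin association signal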
APJ antagonist: blocks the human apelin receptor APJ; inhibition, % at 20 µM; 330,000 compounds, 0.32% hits; CHO-K1 APJ beta-arrestin complementation, luminescence; P35414; AID 2521;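 active = inhibition above about 40% at 20 µM, limit read from the data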;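 note: cells challenged with 10 nM apelin-13 agonist together with compound; plate controls were apelin-13 plus DMSO wells for no effect and DMSO wells lacking apelin-13 for full effect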
EBI2 block: EBI2 (human) antagonism. EBI2 beta-arrestin recruitment, luminescence, 7a,25-OHC stimulated. 360,000 compounds, 0.81% hits. inhibition, % at 5 µM; in the data active = inhibition above about 38%;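 note: enzyme fragment complementation signal reports receptor beta-arrestin coupling in cells; 0% = agonist plus DMSO wells and 100% = wells without agonist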
Target sequence (P32249 whole entry, looked up, the tested form may be a part): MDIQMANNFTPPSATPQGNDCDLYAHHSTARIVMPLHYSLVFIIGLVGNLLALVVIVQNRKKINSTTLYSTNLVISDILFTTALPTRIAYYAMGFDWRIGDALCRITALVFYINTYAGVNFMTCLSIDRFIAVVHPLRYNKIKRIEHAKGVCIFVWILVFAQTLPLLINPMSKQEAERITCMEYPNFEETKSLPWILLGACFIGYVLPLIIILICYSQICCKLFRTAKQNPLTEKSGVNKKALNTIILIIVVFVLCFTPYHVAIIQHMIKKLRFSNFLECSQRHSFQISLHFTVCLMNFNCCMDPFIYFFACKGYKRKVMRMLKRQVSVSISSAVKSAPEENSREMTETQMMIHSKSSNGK
EBI2 conf: EBI2 (human) antagonism, single concentration confirmation. shares compounds with EBI2 block. EBI2 beta-arrestin luminescence, 7a,25-OHC antagonism. inhibition, % at 5 µM. 2,400 compounds, 29% hits;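 active = inhibition of at least 50%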
EBI2 ag: activates EBI2, counter-screen for EBI2 antagonists. EBI2-expressing cells, agonist mode, luminescence, 60 min; 0% vehicle, 100% 7α,25-dihydroxycholesterol control. 2,400 tested, under 10 active. shares compounds with EBI2 block. AID 652000. activation, % at 5 µM;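 active = activation of at least 50%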
bGal counter: counter-screen for EBI2 antagonists: E. coli beta-galactosidase inhibition; shares compounds with EBI2 block; purified beta-galactosidase, luminescent Galacton Star, 15 min; inhibition, % at 5 µM; 2,400 compounds, 1% hits; AID 652176;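 active = replicate-average signal at least 3 plate SD below neutral wells, shown as high inhibition, flagging enzyme-inhibiting false positives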;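 note: 0% = DMSO wells with enzyme and 100% = wells lacking enzyme; higher means stronger loss of beta-gal luminescence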
* marks the source's active call; other numbers are inactive results; · = not tested or not shown.

SMILES | CCR6 antagonist | CXCR6 block | APJ ag | APJ antagonist | EBI2 block | EBI2 conf | EBI2 ag | bGal counter
CNC(=O)C1CC(=O)N(CCc2ccc(OC)c(OC)c2)C(=Nc2ccc(F)cc2)S1 (configuration not stated) | 1.2 | 7.3 | -2.3 | -30.8 | -3.4 | · | · | ·
CCc1ccc(N2CC(C(=O)Nc3ccc(S(=O)(=O)N4CCCCC4)cc3)CC2=O)cc1 (configuration not stated) | 12.3 | 6.0 | 5.7 | 1.4 | 80.6* | 59.9* | -0.6 | 5.3
COc1ccc(C2N(c3ccc(C)cc3)CCN2c2ccc(C)cc2)cc1O | 5.1 | 1.6 | -2.6 | -2.8 | 73.5* | 15.3 | 0.7 | 4.0
CCN(C(=O)c1cc2cc3ccc(C)cc3nc2o1)c1ccc(OC)cc1 | 28.3 | 27.4 | -4.3 | 3.2 | 42.1* | 50.9* | 0.8 | 4.0
O=C(CN(Cc1ccco1)Cc1ccco1)Nc1cc(S(=O)(=O)N2CCCCC2)ccc1Cl | 16.6 | 4.4 | -1.0 | -77.0 | 9.5 | · | · | ·
CC(=O)c1cccc(Nc2nc(-c3sc(C)nc3C)cs2)c1 | -2.2 | 1.6 | -1.3 | 1.8 | 51.7* | 37.8 | -1.0 | -11.0
Cc1ccc(Cl)cc1N1CCN(C(=O)COc2ccc3c(c2)CCC3)CC1 | 9.7 | -0.9 | -1.9 | 9.6 | 77.5* | 42.1 | -0.9 | -13.0
COc1cc(/C=C/C(=O)N2C(=O)c3cccc(N)c3C2=O)cc(OC)c1OC | 28.0 | 1.6 | -4.8 | 6.7 | 10.0 | · | · | ·
COc1ccccc1CCn1cnc(Cc2ccccc2)c1C(C)C | · | -6.9 | · | · | 11.2 | · | · | ·
N#Cc1ccc(OCC(O)CN2CCN(c3ncc(C(F)(F)F)cc3Cl)CC2)cc1 (configuration not stated) | 11.6 | -12.3 | -4.0 | -7.8 | 48.4* | 32.4 | -1.2 | -16.2
O=C(c1cc2ccccc2o1)N1CCN(c2cccc(Cl)c2)CC1 | 22.4 | 5.7 | -0.2 | 2.0 | 54.3* | 57.7* | 0.8 | 1.4
O=C(/C=C/c1ccccc1F)N1CCN(c2ccccn2)CC1 | 8.6 | -9.9 | -2.8 | 7.9 | 44.8* | 31.9 | 0.4 | 5.1
CN1C2C=C3C(C#N)=C(N)C(C#N)(C#N)C(c4ccc(Br)cc4)C3C1CC2 (configuration not stated) | 37.6 | 24.2 | -7.3 | 14.2 | 51.3* | 58.9* | 1.2 | 4.0
O=C(NCc1ccc(F)cc1)OC1CC2CC1[C@H]1CCCCN1C2=O (some centres not stated) | · | -4.7 | · | · | -12.5 | · | · | ·
O=C(COc1ccc2ccccc2c1)Nc1ccc(S(=O)(=O)N2CCCCCC2)cc1 | 9.6 | -11.7 | 3.1 | 4.1 | 55.9* | 12.4 | 0.8 | 9.4
CCCCCCSc1ccc(-c2nc3ccc(C)cn3c2NCCCC)cc1OC | · | 19.7 | · | · | 63.4* | 63.0* | -1.9 | -20.5
COC(=O)c1c(-c2ccsc2)sc2ccc(-c3cc(OC)c(OC)c(OC)c3)cc12 | 17.5 | 3.1 | -2.5 | 1.6 | 55.2* | 5.6 | -0.7 | -7.5
Cc1ccc(C(=O)COC(=O)c2ccc3c(c2)C(=O)N(c2cccc4ncccc24)C3=O)cc1C | 11.4 | 4.2 | 2.3 | -0.3 | 47.9* | 1.2 | -1.6 | -8.6
CCc1nnc(NC(=O)C2CC(=O)N(Cc3ccccc3)C2)s1 (configuration not stated) | 10.6 | 3.2 | 0.1 | 1.5 | -2.0 | · | · | ·
N#Cc1ccc(-c2cccc3nccn23)cc1 | · | -4.7 | · | · | -2.6 | · | · | ·
[O-][n+]1onc2c1CCc1c-2nc(-c2ccccc2)n1OCc1ccccc1 | 16.5 | 9.2 | -3.4 | -16.9 | 48.9* | 39.8 | 0.5 | 4.0
Cc1ccccc1C1N=C2Oc3ccccc3C=C2C(=O)N1 (configuration not stated) | · | -2.8 | · | · | -6.7 | · | · | ·
COc1ccc(-c2c(C)nc(N)nc2-c2ccc(OC)cc2O)cc1 | 7.4 | -8.2 | 1.9 | -2.5 | 74.4* | 46.0 | -1.3 | -23.2
O=C(/C=C/c1ccc(Cl)c(C(F)(F)F)c1)N1CCN(c2ccccn2)CC1 | 15.7 | -2.9 | -3.2 | 8.8 | 47.6* | 37.0 | 0.6 | 3.0
CCC1NC(=O)c2cc3ccccc3cc2-n2c1nc1ccc(F)cc1c2=O (configuration not stated) | · | -10.5 | · | · | 7.9 | · | · | ·
SMILES | CCR6 antagonist | CXCR6 block | APJ ag | APJ antagonist | EBI2 block | EBI2 conf | EBI2 ag | bGal counter
Cc1cc(NC(=O)c2ccc3c(c2)C(=O)N(Cc2ccccc2)C3=O)no1 | 3.1 | -2.7 | -1.2 | 3.8 | 47.2* | 19.9 | 0.2 | 5.2
CC1(C(=O)Nc2ccccc2)CCN1C(=O)CCc1ccc(Cl)cc1Cl (configuration not stated) | · | -1.8 | · | · | -2.6 | · | · | ·
COc1cc(/C=C/C(=O)NC(=O)c2ccccc2O)ccc1O | 19.0 | -0.4 | -10.7 | 19.1 | 11.7 | · | · | ·
COc1ccc(N(CC(=O)NCCSc2ccccc2)S(=O)(=O)c2ccccc2)cc1OC | 16.3 | -15.0 | 0.5 | -4.6 | 48.5* | 27.1 | 1.4 | 0.3
Cc1ccc(C2CC(c3ccc(Cl)cc3)=NNC2=O)cc1 (configuration not stated) | -8.8 | 0.3 | -0.8 | 6.6 | 49.5* | 44.3 | -0.2 | 8.0
Cc1cccc(NC(=O)C2CCN(C(=O)c3ccc(Cl)cc3)CC2)n1 | 14.7 | 15.7 | -3.4 | 16.8 | 46.2* | 29.1 | -0.7 | 6.0
CCN(CC)c1ccc(NC(=O)/C=C\c2ccccc2Cl)cc1 | 23.9 | 13.0 | -2.4 | 9.4 | 48.6* | 47.2 | 0.7 | 12.3
COc1cc(OC)c(C(=O)CCC(=O)O)cc1OC | -1.4 | 0.5 | -2.5 | 4.5 | -10.8 | · | · | ·
O=C(c1cc(-c2cccs2)on1)N1CCN(C(c2ccccc2)c2ccccc2)CC1 | 14.8 | 10.1 | -4.4 | 21.5 | 87.8* | 83.8* | -1.2 | -9.4
COc1cc(/C=C2\CC/C(=C\c3cc(OC)c(OC)c(OC)c3)C2=O)cc(OC)c1OC | 2.2 | 4.4 | -3.3 | 16.7 | 32.9 | · | · | ·
O=C(CSc1ccc(Br)cc1)N1CCN(S(=O)(=O)c2ccccc2)CC1 | -4.9 | 0.1 | -6.9 | -4.0 | 89.7* | 66.8* | 1.2 | 5.9
